Compound activity (PubChem)
Compounds with a hit are over-represented: about 3.7% of the library has one in this group of screens.
OX1R antag-1: antagonists of human orexin 1 receptor (OX1R); inhibition, % at 6.6 µM; OX1R-expressing cells, FRET antagonist read-out; 330,000 tested, 1.8% active; in the data active = inhibition mostly above about 38%, no sharp cut-off; inactive = mostly below about 40%;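 also: 0% = agonist challenge alone and 100% = reference antagonist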
GPR7 antag: antagonists of human GPR7 (neuropeptides B/W receptor 1); GPR7-expressing cells, fluorescence antagonist assay; AID 1861; P48145; 290,000 tested, 1.1% active; inhibition, % at 4.4 µM; in the data active = inhibition above about 16%, passing the limit was not always enough;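 also: cells stimulated with the agonist NPW; 0% = agonist with vehicle and 100% = vehicle without agonist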
PGE2 EP2 inh: blocks the human prostaglandin E2 receptor EP2. AID 1422. 260,000 tested, 0.52% active. inhibition, % at 25 µM. P43116. C6 glioma cells expressing human EP2, cAMP TR-FRET; cells stimulated with saturating PGE2;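 active = percent inhibition above 40 after rounding to a whole number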;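 also: rat C6 glioma host cells with rolipram phosphodiesterase inhibitor present; the protocol text gives 20 µM as final concentration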
Target sequence (P43116 whole entry, looked up): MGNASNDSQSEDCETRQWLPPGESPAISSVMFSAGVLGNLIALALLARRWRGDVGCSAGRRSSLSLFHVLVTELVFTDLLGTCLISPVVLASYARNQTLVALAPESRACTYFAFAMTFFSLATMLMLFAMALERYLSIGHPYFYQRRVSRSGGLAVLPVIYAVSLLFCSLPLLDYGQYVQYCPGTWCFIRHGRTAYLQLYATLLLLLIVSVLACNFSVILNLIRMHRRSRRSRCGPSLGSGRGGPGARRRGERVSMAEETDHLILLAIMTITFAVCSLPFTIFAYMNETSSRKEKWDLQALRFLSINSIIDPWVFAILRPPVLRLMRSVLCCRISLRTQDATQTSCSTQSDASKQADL
CHO parental Ca: counter-screen: ATP calcium response change in parental CHO cells; inhibition, % at 5.6 µM; 330,000 tested, 0.63% active; AID 463079; parental CHO-K1, ATP-induced calcium, Fluo-8 fluorescence;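 active = inhibition above that plate's mean sample inhibition plus 3 SD, cut at about 26% in these data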;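 also: 0% = ATP-challenged DMSO wells and 100% = DMSO wells without ATP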
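Measured by: calcium-sensitive Fluo-8 fluorescence / Test system: CHO parental line / Controls: ATP-challenged DMSO wells low, unchallenged DMSO wells high / Measure: % inhibition / Compound: single nominal dose of 5.6 µM per compound / Replicates: single well per compound, no replicates / Reagent: ATP as calcium-mobilizing challenge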
EP2 modulator: EP2 receptor (human) modulation; EP2-expressing cells, cAMP HTRF FRET, PGE2 co-stimulation; induction, % at 25 µM; 260,000 tested, 0.83% active; AID 940;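 active = compounds whose cAMP rise, as percent of the full-agonist control response, exceeds 60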;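 also: rat C6 glioma line stably carrying human EP2 under a CMV promoter; the protocol text gives 20 µM as final concentration; 100% = response of wells given 1 µM PGE2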
OX1R antag-2: blocks the human orexin 1 receptor; O43613; CHO/OX1R cells, Fluo-8 calcium fluorescence, orexin A; inhibition, % at 5 µM; 330,000 tested, 0.43% active; AID 434989;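 active = inhibition above its plate's threshold, mean inhibition of all tested compounds on the plate plus 3 SD, cut at about 37% in these data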;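 also: 0% = orexin A challenge wells and 100% = SB-334867-A antagonist wells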
OX1R HTRF conf: OX1R (human) antagonism, HTRF confirmed; shares compounds with OX1R antag-1; OX1R-expressing cells, HTRF antagonist assay; inhibition, % at 6.6 µM; 1,800 tested, 49% active; AID 492964; in the data active = inhibition above about 55%;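 also: CHO cells expressing OX1R stimulated with orexin A at about EC80; 0% = agonist challenge alone and 100% = reference antagonist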
CHO-K1 HTRF cnt: signal in parental CHO-K1 cells, OX1R antagonist counter-screen. shares compounds with OX1R antag-1. HTRF counterscreen. inhibition, % at 6.6 µM. 1,800 tested, 48% active; in the data active = inhibition above about 17%;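 also: 0% = agonist challenge with vehicle and 100% = vehicle alone without agonist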
* marks the source's active call; other numbers are inactive results; . = no result shown; + = active, no number.

SMILES	OX1R antag-1	GPR7 antag	PGE2 EP2 inh	CHO parental Ca	EP2 modulator	OX1R antag-2	OX1R HTRF conf	CHO-K1 HTRF cnt
CC(C)N(Cc1nc(-c2ccccc2)no1)C(=O)Cc1ccccc1	78*	0	8	-15	7	10	52	-15
CCCc1ccc(C(=O)CN2C(=O)C(=O)N(C3CCCC3)C2=O)cc1	5	.	.	-14	.	-9	.	.
CCNC1=C(Cl)C(=O)c2ccccc2C1=O	178*	-4	17	8	-24	-15	58*	93*
COc1ccc(-c2nnc3ccc(SCC(=O)Nc4nccs4)nn23)cc1OC	20	-6	5	-13	-8	-21	.	.
CCNC(=O)CN1C(=O)NC(CCc2ccccc2)C1=O (stereo unspecified)	10	-10	8	-6	12	-10	.	.
O=C(CSc1nnc(Cn2c(=O)sc3ccccc32)n1-c1ccccc1)N1CCCC1	9	2	6	-12	1	-12	.	.
O=c1c2ccccc2nc2ccc(N3CCOCC3)nn12	94*	7	8	-4	-7	-11	31	37*
CCOC(=O)Cn1c2ccccc2c2nc3ccccc3nc21	15	-6	14	-8	44	-12	.	.
Cc1ccc(SCC(=O)N2CCOCC2)cc1	5	-10	11	0	18	-12	.	.
CCOC(=O)c1c(C)oc2c1C(=O)c1ccccc1C2=O	85*	-12	10	-7	-43	-20	82*	47*
O=C(OCC(=O)c1ccc[nH]1)c1ccc([N+](=O)[O-])cc1	23	.	.	8	.	0	.	.
Cc1ccc(S(=O)(=O)NCCNS(=O)(=O)c2ccccc2Br)cc1	11	.	.	-7	.	-9	.	.
O=[N+]([O-])c1ccc2c(c1N1CCCCC1)=NC1(CCCCC1)[N+]=2[O-]	77*	-17	12	-8	-51	-29	49	77*
C[C@H](N)C(=O)OCc1ccc([N+](=O)[O-])cc1	13	-15	0	4	1	-2	.	.
CCc1ccc(/C=N/Nc2ncnc3nc[nH]c23)cc1	17	-22	12	-12	-7	-16	.	.
CN(CCO)c1ccc([N+](=O)[O-])cc1C(=O)O	80*	-13	9	2	17	1	21	25*
CCOC(=O)Cn1nnc(-c2ccc([N+](=O)[O-])cc2)n1	96*	-4	8	11	-24	6	37	32*
S=c1[nH]cnc2sc(-c3ccccc3)cc12	35	-7	34	-7	-10	2	.	.
Cc1cccc(NC(=O)C2CCCN(S(=O)(=O)c3cccc4nsnc34)C2)n1 (stereo unspecified)	84*	-2	8	-27	1	-21	35	18*
CN(C)CCN(Cc1cc2cc3c(cc2[nH]c1=O)OCO3)C(=O)Nc1ccccc1F	.	.	11	.	-24	.	.	.
CN(C(=O)COC(=O)CSc1ccc(C(N)=O)cc1[N+](=O)[O-])C1CCS(=O)(=O)C1 (stereo unspecified)	77*	.	.	13	.	7	44	69*
CCOc1ccccc1N(CC(=O)NCCSc1ccccn1)S(=O)(=O)c1ccccc1	80*	2	.	-37	.	16	77*	8
COC(=O)c1sccc1NC(=O)c1ccc(OC)cc1	89*	12	10	-14	43	4	68*	5
O=C(N/N=C/c1cc(Cl)c(O)c(Cl)c1)c1cc2c(ccc3ccccc32)o1	92*	-22	.	14	.	9	54	14
Cc1cc(NC(=O)c2ccc(Cl)cc2)c(C)cc1O	11	-4	4	-9	-19	-5	.	.
SMILES	OX1R antag-1	GPR7 antag	PGE2 EP2 inh	CHO parental Ca	EP2 modulator	OX1R antag-2	OX1R HTRF conf	CHO-K1 HTRF cnt
NC(=O)c1ccc(N=C2C(=O)Nc3ccc([N+](=O)[O-])cc32)cc1	84*	8	3	-12	-19	-8	64*	72*
CCOC(=O)c1cc2c(=O)n3ccccc3nc2n(CC2CCCO2)c1=NC(C)=O (stereo unspecified)	108*	5	11	-17	.	-27	39	56*
N#C/C(=C/c1ccc(Br)o1)C(N)=O	79*	-5	13	-12	-3	-11	44	12
COc1ccc(C(=O)Nc2cc(OC)cc3cccnc23)cc1	99*	8	.	-18	.	26	86*	22*
Oc1ccc(N=Nc2ccc(Br)cc2)c(O)c1	2	12	28	5	-36	-9	.	.
Cc1ccc(C(=O)Nn2cnnc2)cc1S(=O)(=O)N1CCOCC1	86*	-6	2	-2	-10	-5	13	-7
N#CC1=C(N)Oc2cc(O)ccc2C1c1ccncc1 (stereo unspecified)	111*	18	13	-8	-11	2	13	-6
Cc1cc(C)n2nc(-c3cccc(Br)c3)cc2n1	85*	-8	.	-11	.	33	90*	-3
c1ccc(CNc2c3ccccc3nc3ccccc23)cc1	5	5	.	-8	.	-23	.	.
COCCCn1cnc2oc3nc4ccccc4nc3c2c1=O	85*	2	21	-4	10	-3	67*	107*
OCc1cn(-c2ccccc2)nc1-c1cc2ccccc2o1	81*	-2	5	0	-3	-13	35	12
c1ccc(-c2ccc(-n3ccnc3)cc2)cc1	8	14	13	-10	-31	-1	.	.
CCOC(=O)N1CCC(NC(=O)CCC(=O)N2CCOc3ccccc32)CC1	18	-6	14	-23	5	-21	.	.
COc1ccc(C(=O)Oc2cc(N)n(S(=O)(=O)c3ccc(C)cc3)n2)cc1	28	1	.	-20	.	-17	.	.
O=C(NCCN1CCCC1)c1ccccc1Cl	12	-12	7	-13	-6	12	.	.
O=C(O)CCNc1ccc(NCCC(=O)O)c2c1C(=O)c1ccccc1C2=O	104*	-2	.	6	.	-9	61*	86*
Cc1ccccc1-n1nc(C(=O)O)c(C)c(C#N)c1=O	101*	-5	13	2	-21	-13	50	36*
